Shown are actives, neighbours in structure and some others; about 6.1% of the full set was active somewhere.
Yeast lifespan up = yeast lifespan extension. inhibition of the nicotinamide effect, % at 10 µM. S. cerevisiae growth with nicotinamide, OD615; deaD strain in restrictive glucose medium. 0.68% of 130,000 active;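 active means inhibition above a set limit, placed 3 SD over the median of all compounds, cut at about 26% in these data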;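 further: 0% = nicotinamide-treated wells and 100% = cells grown without nicotinamide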
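System: DeaD-strain S. cerevisiae / Buffer or medium: CSMM-D, restrictive glucose (dextrose) synthetic minimal medium / Probe or stimulus: nicotinamide, 1.5 mM, co-present with compound / Compound: one concentration, 10 µM, DMSO 0.25% / Incubation: 48 h compound exposure at 30 °C, humidified / Technique: optical density (absorbance) at 615 nm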
BB579 growth dn = reduces growth of yeast BB579 in restrictive medium. S. cerevisiae BB579 growth, OD615, 48 h. inhibition, % at 10 µM. 0.51% of 140,000 active. AID 804;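 active means inhibition above a set limit, 3 SD over the mean compound inhibition, cut at about 44% in these data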
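Material: Saccharomyces cerevisiae DeaD strain BB579, replicative lifespan model yeast; buffer or medium: CSMM-D restrictive synthetic medium containing dextrose (glucose); compound: 10 µM single dose, DMSO 0.25%; timing: 48 h compound exposure at 30 °C after 4 h preincubation; signal: turbidity as optical density at 615 nm; benchmarks: positive control amphotericin B 10 µg/mL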
Measles CPE = protection of cells from measles virus; Measles virus-infected cells, CPE protection, absorbance; protection (pct of control), % at 4 µM; 1.5% of 140,000 active; in the data active means protection mostly above about 24%, no sharp cut-off; inactive means mostly below about 26%
hDAT+cocaine = changed human dopamine transporter uptake under cocaine IC80; 1.3% of 110,000 active; LLC-PK1 hDAT cells, [14C]-dopamine uptake with cocaine IC80; actives deviate in either direction; B-score at 10 µM;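 active means Z score or B-score, a plate-position-corrected score, falls beyond the plate's 99.7% confidence bounds, in either direction; inactive means both scores lie inside the 99.7% bounds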;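 further: scored against the spread of the other compound wells on the same plate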
Target sequence (Q01959 whole entry, looked up): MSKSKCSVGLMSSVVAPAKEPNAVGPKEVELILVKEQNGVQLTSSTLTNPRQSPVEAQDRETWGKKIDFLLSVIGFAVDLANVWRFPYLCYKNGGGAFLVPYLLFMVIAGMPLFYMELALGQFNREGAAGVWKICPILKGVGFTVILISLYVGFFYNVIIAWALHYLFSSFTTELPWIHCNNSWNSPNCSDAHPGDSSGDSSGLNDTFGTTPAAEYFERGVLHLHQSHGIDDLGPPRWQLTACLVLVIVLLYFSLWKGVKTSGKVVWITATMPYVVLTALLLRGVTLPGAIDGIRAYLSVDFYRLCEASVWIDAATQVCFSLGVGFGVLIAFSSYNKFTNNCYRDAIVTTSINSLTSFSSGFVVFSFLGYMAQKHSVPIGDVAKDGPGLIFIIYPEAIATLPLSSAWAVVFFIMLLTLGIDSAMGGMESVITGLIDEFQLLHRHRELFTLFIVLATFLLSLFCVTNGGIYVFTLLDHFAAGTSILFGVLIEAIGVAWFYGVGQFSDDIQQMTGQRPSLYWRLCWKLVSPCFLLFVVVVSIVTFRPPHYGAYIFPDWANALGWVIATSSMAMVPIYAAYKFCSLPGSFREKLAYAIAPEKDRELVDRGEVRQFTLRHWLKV
RAM network inh = yeast RAM network inhibition. S. cerevisiae dse1pr::URA3 reporter, 5-FOA growth OD615, 2 d; analog-sensitive cbk1-as2 kinase mutant strain. inhibition, % at 50 µM. 1.8% of 190,000 active;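 active means inhibition above a set limit, 3 SD over mean compound inhibition, cut at about 8.4% in these data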;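 further: 0% = DMSO-only wells with no growth and 100% = 10 µM 1-NA-PP1 full growth; inhibition rescues growth on 5-FOA so higher OD means more RAM inhibition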
WT yeast gro inh = growth inhibition of WT yeast, mitochondrial fusion screen. inhibition, % at 10 µM. mitochondrial fusion phenotypic screen, WT strain. 2.1% of 190,000 active; in the data active means inhibition above about 58%; tested in S. cerevisiae
An asterisk follows results filed as active; · = not tested or not shown.

SMILES | Yeast lifespan up | BB579 growth dn | Measles CPE | hDAT+cocaine | RAM network inh | WT yeast gro inh
CCC(=O)N(CCC(c1ccccc1)c1ccco1)Cc1cccs1 (stereo unspecified) | 4 | -47 | 35 | -0.24 | 1 | 31
O=c1[nH]n2c(=O)c3c([nH]c2c1N=Nc1cccc(C(F)(F)F)c1)CCCC3 | · | -3 | 9 | -0.5 | 6 | 6
O=C(c1ccco1)N(CCC(c1ccccc1)c1ccco1)Cc1ccccc1 (stereo unspecified) | 9 | -29 | 18 | · | 11* | 40
COCC(=O)Nc1nnc(-c2ccc(C(C)(C)C)cc2)s1 | · | · | · | · | 0 | 70*
CCOC(=O)Cn1cnc(-c2ccc([N+](=O)[O-])cc2)c1 | -5 | -21 | 5 | · | 0 | -5
COc1ccccc1NS(=O)(=O)c1cc(NC(=O)c2ccncc2)ccc1N1CCCC1 | · | · | · | · | 3 | 24
OCc1cn(-c2ccccc2)nc1-c1ccc(-c2nn(-c3ccccc3)cc2CO)cc1 | -2 | -21 | 18 | 0.057 | 6 | -9
CC(=O)c1cccc(N(CC(=O)Nc2cc(C)cc(C)c2)S(C)(=O)=O)c1 | · | · | · | · | 2 | -11
O=C(CSCc1c(Cl)cccc1Cl)Nc1ccc2c(c1)OCO2 | 6 | -37 | 31 | 2 | 9.7* | -18
COCC(=O)N1CCCC(C(=O)c2ccc(-c3ccccc3)c(F)c2)C1 (stereo unspecified) | · | · | · | · | 1 | 59*
O=C(Nc1ccc2c(c1)OCO2)C1CC(c2ccc(Cl)cc2)=NO1 (stereo unspecified) | -4 | -12 | 40* | -0.0094 | 5 | 5
Cc1ccc(OCCCC(=O)Nc2nnc(C3CCCO3)s2)c(C)c1 (stereo unspecified) | · | · | · | · | 1 | 4
CSc1ncc(Cl)c(C(=O)C(C#N)c2nc3c(C)cc(C)cc3c(=O)[nH]2)n1 (stereo unspecified) | -5 | -21 | 34 | -1 | 6 | 4
CCOc1ccc(NC(=O)NC(=O)N(C)S(=O)(=O)c2ccc(C)cc2)cc1 | · | · | · | · | 1 | 4
Cc1nnc(SCC(=O)Nc2cc(C(C)(C)C)nn2-c2ccccc2)s1 | 5 | 3 | 5 | · | 3 | -1
CCN(CC)C(=O)c1[nH]cnc1C(=O)Nc1ccc(OC)cc1 | · | · | · | 3.1* | · | ·
CCOC(=O)c1cnc2ccc(OCC)cc2c1N1CCN(c2ccccc2OC)CC1 | -4 | -44 | 6 | 1 | 1 | 79*
COC(=O)CSc1nc2c(c(-c3ccc(C)o3)c1C#N)CCCC2 | -9 | -9 | 40 | -0.54 | 3 | -7
CCOC(=O)C1CCCC(NS(=O)(=O)c2ccc(NC(C)=O)cc2)C1 (stereo unspecified) | -3 | -33 | 91* | -1.2 | 0 | -17
CC(C)CNC(=O)c1ccccc1NC(=O)CCSc1ccccc1 | -7 | -15 | 4 | · | 4 | 12
O=C(CCC(=O)Nc1nnc(C2CCCCC2)s1)NCC1CCCO1 (stereo unspecified) | -3 | -3 | 65* | 0.96 | 0 | -57
CN1CCN(C(=O)Nc2ccc3c(c2)N(C)C(=O)c2ccccc2S3)CC1 | · | · | · | · | 3 | 0
O=C(Nc1ccc(S(=O)(=O)Nc2ncccn2)cc1)c1cnc(Cl)c(Cl)c1 | · | · | · | · | 11* | -7
Cc1cccc(NC2=NCC(=O)N2Cc2cccs2)c1 | · | · | · | · | 1 | -10
Cc1ccc(C)c(NC(=S)Nc2cccc3cnccc23)c1 | · | · | · | · | 0 | 62*
SMILES | Yeast lifespan up | BB579 growth dn | Measles CPE | hDAT+cocaine | RAM network inh | WT yeast gro inh
Cc1cnc(NC(=O)COc2cccc3c2OC(C)(C)C3)s1 | -20 | -29 | 65* | 0.57 | 1 | 6
COC(OC)C12c3ccccc3C(c3ccccc31)C1C(=O)N(c3cccnc3)C(=O)C12 (stereo unspecified) | · | · | · | · | 0 | -2
N/C(=N\OC(=O)C(c1ccccc1)c1ccccc1)c1cccnc1 | -6 | -9 | 5 | 2 | -1 | 76*
CC(=O)NCc1cccc(CNC(C)=O)n1 | -9 | -30 | 10 | -0.011 | 1 | 4
O=C(Cn1c(/C=C/c2ccccc2)nc2ccccc21)Nc1ccc(F)cc1 | 21 | -23 | 6 | · | 2 | 68*
O=C(CCN1CCOCC1)N/N=C/c1cc(Br)cc(Br)c1O | · | · | · | · | -2 | -8
CC1(C2(O)CC(c3ccccc3)ON2)CCCCC1 (stereo unspecified) | 0 | -18 | 29* | -0.37 | 3 | -1
CCCCNCC#CCOc1cc(C)ccc1C(C)C | · | · | · | · | 1 | 74*
O=C(NC(Cc1c[nH]c2ccccc12)C(=O)O)c1ccc(Br)cc1 (stereo unspecified) | · | · | · | · | 1 | -16
COC(=O)c1ccc(NC(=O)c2ccccc2N(C)S(C)(=O)=O)cc1 | -15 | -20 | 1 | -2.7* | 2 | 5
COc1ccc(CC(CC(=O)O)C(=O)NCc2ccccc2)cc1 (stereo unspecified) | · | · | · | · | 1 | -10
Cc1cccc(C)c1N1CCN(S(=O)(=O)c2ccc(F)cc2)CC1 | -1 | -57 | 11 | 0.15 | 9.2* | 27
O=C1c2ccsc2SCCN1Cc1c(Cl)cccc1Cl | 14 | -1 | 13 | 0.053 | 1 | -2
CCOC(=O)N1CCC(N2Cc3cccc(C(=O)Nc4ccc(CC)cc4)c3C2=O)CC1 | -9 | -77 | 4 | 4* | 2 | 69*
O=C(c1ccc(Cl)cc1)N1CCC(O)(CSc2ccc(Cl)cc2)CC1 | -6 | -53 | 7 | 0.59 | 4 | 61*
Nc1ccc(O)cc1C(=O)OCC(=O)C12CC3CC(CC(C3)C1)C2 | 43 | -37 | 11 | -0.38 | 0 | 0
Fc1ccccc1CNC(=S)Nc1cccc(C(F)(F)F)c1 | -4 | -24 | 14 | · | 3 | 35
CCOC(=O)C1=C(C)N=c2s/c(=C\c3ccncc3)c(=O)n2C1c1ccc2c(c1)OCO2 (stereo unspecified) | 10 | -30 | 6 | 1.6 | 2 | 12
CCOCCOC(=O)c1cccc(NC(=O)OCC)c1 | -12 | -21 | 8 | -0.04 | 1 | ·
Clc1ccc(Cn2c(-c3cccnc3Cl)nc3ccccc32)cc1 | 0 | -53 | 33* | -2.3 | 1 | 8
O=C(CCc1nnc(COc2ccccc2)o1)NCc1ccc(Cl)s1 | · | · | · | · | 0 | 2
NS(=O)(=O)c1cccc(NC(=O)CCSc2ccccc2Cl)c1 | 1 | 2 | 6 | · | 1 | -7
O=C(Cc1ccccc1)NCC1CCCO1 (stereo unspecified) | -8 | 17 | 1 | -0.0019 | -1 | -18
COc1cc(CN(C(=S)NCC(=O)NC2CCCC2)C2CCCC2)cc(OC)c1OC | 0 | -32 | 8 | · | 2 | -15
Cc1cccc(CSc2nnnn2-c2ccccc2)c1 | -7 | 1 | 69* | -0.81 | 1 | 21

Screening results (PubChem)
